Screening results deposited in PubChem BioAssay by The Scripps Research Institute Molecular Screening Center.
HTR1A agonist = activates the human 5-HT1a serotonin receptor | P08908 | CHO 5-HT1a Ga15 NFAT-bla reporter, FRET ratio; 0% basal, 100% maximal reference agonist | activation, % at 10 µM | 65,000 compounds, 0.56% hits | AID 567;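 active means activation above the screen-wide mean activation plus 3 SD, cut at about 19% in these data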;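 further: 0% = DMSO wells and 100% = 5-CT at EC100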
5HT1a antag = blocks the human serotonin 5-HT1a receptor | P08908 | CHO 5-HT1a Ga15 NFAT-bla reporter, antagonist mode | inhibition, % at 10 µM | 62,000 compounds, 0.68% hits | AID 612;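 active means inhibition above the mean of all tested compounds plus 3 SD, cut at about 43% in these data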;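 further: receptor stimulated by 5-CT agonist at 100 nM near EC80; beta-lactamase reporter measured by ratiometric fluorescence of a cleavable substrate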
S1P3 ag = S1P3 (human) receptor agonism; 60,000 compounds, 0.1% hits; Q99500; activation, % at 4.5 µM; S1P3 NFAT-BLA reporter cells, FRET ratio; relative to 1 µM S1P, basal subtracted;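 active means activation above the screen-wide mean plus 3 SD, cut at about 4.5% in these data, passing the limit was not always enough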
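Measure – % activation relative to 1 µM S1P (100%), per plate · System – stable CHO line with human S1P3, Gα16, NFAT-BLA reporter · Timing – cells plated overnight, compound 4 h 37 °C, substrate 2 h RT · Technique – fluorescent BLA substrate, ex 405 nm, em 460/535 nm ratio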
S1P1 ag-PAM = agonists and agonism potentiators of human S1P1 receptor; S1P1 CRE-bla cells, forskolin, beta-lactamase FRET, potentiator mode; S1P1 agonist co-added at EC20, 2 nM; 100% = saturating reference agonist, 0% = basal; activation, % at 9.5 µM; 56,000 compounds, 0.57% hits; AID 449;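 active means activation above a cutoff set at the mean activation of all tested compounds plus 3 SD, cut at about 54% in these data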;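 further: forskolin at 4 µM as EC80 and the EC20 agonist is SEW2871; 100% = SEW2871 at its EC100 plus forskolin at EC80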
Target sequence (P21453 whole entry, looked up): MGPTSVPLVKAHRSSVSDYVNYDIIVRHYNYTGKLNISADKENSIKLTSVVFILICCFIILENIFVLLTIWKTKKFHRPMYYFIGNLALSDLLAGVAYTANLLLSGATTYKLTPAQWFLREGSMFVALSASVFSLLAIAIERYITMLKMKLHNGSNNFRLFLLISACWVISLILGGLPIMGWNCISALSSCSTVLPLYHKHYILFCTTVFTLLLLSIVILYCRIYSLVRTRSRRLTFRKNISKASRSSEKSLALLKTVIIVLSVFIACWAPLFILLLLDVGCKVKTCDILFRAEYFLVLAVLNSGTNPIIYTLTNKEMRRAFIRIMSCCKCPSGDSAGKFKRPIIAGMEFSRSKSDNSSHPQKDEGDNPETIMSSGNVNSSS
5HT1E antag = antagonists of human 5-HT1E serotonin receptor; P28566; CHO 5-HT1E Ga15 NFAT-bla reporter, FRET, antagonist; inhibition, % at 6 µM; 65,000 compounds, 0.99% hits; AID 571;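 active means inhibition above a set limit, the mean inhibition across every tested compound plus 3 SD, cut at about 29% in these data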;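 further: signal is the 460 over 535 nm emission ratio of beta-lactamase substrate; 0% = agonist plus DMSO wells and 100% = wells without agonist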
5HT1E ag = agonists of human 5-HT1E serotonin receptor; P28566; CHO 5-HT1E Ga15 NFAT-bla reporter, FRET; 0% DMSO wells, 100% control agonist wells; activation, % at 6 µM; 65,000 compounds, 0.69% hits; AID 574;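 active means activation above a set limit, the screen-wide mean activation plus 3 SD, cut at about 8.5% in these data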;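 further: 100% = positive control agonist at 1 µM giving full maximal response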
* marks the source's active call; other numbers are inactive results; · = no result shown. Hits are enriched below; roughly 3% of the tested compounds scored in any of these assays.

SMILES	HTR1A agonist	5HT1a antag	S1P3 ag	S1P1 ag-PAM	5HT1E antag	5HT1E ag
CN1CCN(C(=O)COc2ccc3ccccc3c2Br)CC1	-1	-4	0	·	-7	0
CN1CCN(C(=O)OC2c3nccnc3C(=O)N2c2ccc(Cl)cn2)CC1 (stereo unspecified)	2	-16	-1	2	-9	1
CC(C)[C@H]1C(=O)N2CCC[C@H]2[C@]2(O)O[C@](NC(=O)[C@@H]3C=C4c5cccc6[nH]cc(c56)C[C@H]4N(C)C3)(C(C)C)C(=O)N12	102*	·	18	-38	-1	4
CCCCC12CNCC(C)(CNC1)C2=O	86*	-12	0	-12	-7	0
COc1cccc(OC)c1C1=NCC(=O)Nc2c1oc1ccc(Br)cc21	-2	71*	-1	4	80*	-1
CC(C)[C@@]1(NC(=O)[C@@H]2C=C3c4cccc5[nH]cc(c45)C[C@H]3N(C)C2)O[C@@]2(O)[C@@H]3CCCN3C(=O)[C@H](Cc3ccccc3)N2C1=O	113*	·	-2	7	7	9.1*
COc1cccc(N2CCN(Cc3ccc(Cl)cc3)CC2)c1	-1	-5	-1	-19	0	8
CN1CCN(CC(=O)Nc2ccc(Cl)cc2C(=O)c2ccccc2)CC1	2	-4	-1	-11	-4	10*
COc1ccc(Cn2c(N)c(C(=O)NCc3ccco3)c3nc4ccccc4nc32)cc1	-4	21	7.5*	-298	7	0
CC1=C(C(=O)N2CCC3(CC2)OCCO3)C2(CCC(C)CC2)OC1=O (stereo unspecified)	1	7	0	9	-7	0
CC(=O)[C@@]1(O)CC[C@H]2[C@@H]3CC=C4C[C@@H](O)CC[C@]4(C)[C@H]3CC[C@@]21C	-1	·	-3	-9	6	0
CCCCCCn1c(N)c(C(=O)NCCN2CCOCC2)c2nc3ccccc3nc21	11	-19	10*	-130	3	3
COc1ccccc1N1CCN(Cc2cccc(OC)c2O)CC1	3	32	-1	·	5	13*
CCCCc1nc(N2CCNCC2)c(C#N)c2c1CSC(C)(C)C2	-1	·	-3	-20	9	10*
O=c1cccc2n1CC1CC2CN(C(c2ccccc2)c2sc3ncnn3c2O)C1 (stereo unspecified)	-2	3	-1	-16	-4	-1
Cc1[nH]c2ccccc2c1C1=CCNCC1	0	-16	0	15	-9	91*
COc1ccccc1N1CCN(Cc2ccccc2Cl)CC1	-1	20	-1	-15	-1	8
CCSc1cc(C2C(C#N)=C(N)Oc3n[nH]c(C)c32)c(C)o1 (stereo unspecified)	-2	8	-1	·	0	0
CCCC12CN3CN(C1)CC(CCC)(C3)C2O (stereo unspecified)	0	·	-4	-5	4	-1
c1ccc2c(CN3CCCCCCC3)c[nH]c2c1	2	34	4	·	0	-1
CC(C)[C@@]1(NC(=O)[C@@H]2C[C@@H]3c4cccc5[nH]cc(c45)C[C@H]3N(C)C2)O[C@@]2(O)[C@@H]3CCCN3C(=O)[C@H](Cc3ccccc3)N2C1=O	96*	·	0	-46	-12	2
O=C(CCCN1CCC2(CC1)C(=O)NCN2c1ccccc1)c1ccc(F)cc1	-2	·	0	-37	-30	16*
Cc1[nH]c2c(Cl)cccc2c1CCN	-1	6	-1	5	7	71*
CCC(=NCCN1CCCCC1)c1c(O)n(C)c(=O)n(C)c1=O	-1	·	-2	-4	-6	0
Nc1ccc(N2CCN(Cc3ccccc3Cl)CC2)c(Cl)c1	0	3	-1	4	-8	-1
SMILES	HTR1A agonist	5HT1a antag	S1P3 ag	S1P1 ag-PAM	5HT1E antag	5HT1E ag
COCCCn1c(N)c(C(=O)NCCC(C)C)c2nc3ccccc3nc21	34*	-32	10*	-112	-21	12*
CCCCc1ccc2[nH]cc(CCN)c2c1	69*	-8	0	4	-3	106*
CN(C)P(=O)(C(Cl)=C(N1CCCCC1)N1CCCCC1)N(C)C	-6	43*	-1	1	0	0
O=C1C2CCCN2C(c2cccs2)N1c1ccccn1 (stereo unspecified)	15	-14	-1	-8	-4	0
Cn1c(O)c(C(=NCCN2CCCCC2)c2ccccc2Cl)c(=O)n(C)c1=O	-1	43*	0	-19	-11	-1
COC(=O)c1c(C)[nH]c(C(=O)C(Cc2ccccc2)N(C)C)c1C (stereo unspecified)	-4	2	0	16	13	1
COc1ccccc1N1CCN(Cc2ccccc2F)CC1	1	6	-1	-20	-5	18*
CSc1nnc(C2CCNCC2)n1C	0	2	-1	0	8	0
C#CCN(C)C(C)Cc1ccccc1 (stereo unspecified)	-1	·	-1	-25	6	0
Cn1c(=O)cc(OCC(=O)N2CCN(Cc3ccc4c(c3)OCO4)CC2)c2ccccc21	-3	-11	0	-46	-3	0
COc1cccc(N2CCN(Cc3cccc(Cl)c3)CC2)c1	2	-9	-2	-1	34*	0
COc1cc2c(cc1OC)-c1c(OC)c(OC)cc3c1C(C2)N(C)CC3 (stereo unspecified)	6	3	0	-21	24	25*
O=C(CN1CCN(CCO)CC1)Nc1ccc(Cl)cc1C(=O)c1ccccc1	-1	·	-1	6	8	-1
Nc1c(C(=O)NCc2ccco2)c2nc3ccccc3nc2n1Cc1ccc(F)cc1	16	·	12	-64	-14	2
CNP(=S)(NC)OCCOc1ccc(OC)cc1	1	9	0	-14	-2	-1
O=C1CN=C(c2ccccc2)c2oc3ccc(Br)cc3c2N1	0	15	-1	-31	10	0
CN1CC=C(c2c[nH]c3ccccc23)CC1	15	-2	-2	9	-7	106*
COc1cc2nc(CN3CC=C(c4ccccc4)CC3)[nH]c(=O)c2cc1OC	1	44*	1	22	1	0
COc1ccccc1N1CCN(Cc2c(F)cccc2F)CC1	-1	0	-1	-7	11	2
O=C(c1csc2c1CCCCC2)N1CCC2(CC1)OCCO2	-2	-9	0	-8	-1	0
CC1CCC(C(=O)NC(C(=O)N2CCC3(CC2)OCCO3)C(C)C)CC1 (stereo unspecified)	-3	2	-1	-2	-7	0
